The source of these data is PubChem BioAssay.

The nature of test [1]: Her2 expression decrease, cell viability multiplex – SKBR3 breast tumor cells, AlphaScreen, ATP viability, primary screen (AID 461).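 As to Her2 level: lower value means less Her2 protein in the cells.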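 As to viability: percent of carrier control wells set as 100% viability.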 Conditions: SKBR3 Her2 protein level, 18-24 h, measured here: SKBR3 viability, ATP luminescence, at 10 µM.
For test [2], the target named is Receptor tyrosine-protein kinase erbB-2 (Homo sapiens) (UniProt P04626). Described as above. Conditions: 18-24 h, at 10 µM, stronger effect = lower value.
A short description of test [3]: reduced viability of SK-BR-3 breast cancer cells – cell-based, 24 h, human, pilot screen (AID 572;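 active = viability at or below 10% of carrier control in both of two separate runs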;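 also: compound exposure lasted between 18 and 24 h rather than exactly 24 h; 100% = carrier-treated control wells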). Particulars: SK-BR-3 viability, CellTiter-Glo luminescence, at 10 µM, stronger effect = lower value.
A short description of test [4]: HUVEC growth inhibition – cell-based, human, primary screen (AID 575;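 active = viability at or below 30% in both replicate assays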;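 also: 100% = median of untreated cell wells with 0.1% DMSO on each plate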). Conditions: HUVEC proliferation, CellTiter-Glo luminescence, 72 h; at 10 µM; stronger effect = lower value. The essentials: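 Material: primary human umbilical vein endothelial cells / Schedule: 72 h exposure, 37 °C, 5% CO2, 30 min RT equilibration / Signal: ATP-based CellTiter-Glo luminescent read / Read-out basis: percent of median DMSO-control luminescence / Control set: 32 DMSO-only cell-control wells (high), 32 MePR drug-control wells (low) per plate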
On the technique in general: Cellular ATP, detected with luciferase, serves as a proxy for viable cell number.

The nature of test [5]: H69AR cell proliferation blockers – human, duplicate replicates, primary screen (AID 580;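 active = viability at or under a set limit in both replicates, limit being median viability minus 3 SD, cut at about 48% in these data, passing the limit was not always enough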;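 also: 100% = mean luminescence of untreated wells and 0% = no signal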). Conditions: H69AR lung tumor cells viability, ATP luminescence, 72 h; at 10 µM; stronger effect = lower value.
Test [6] in a line: MRP1 drug-resistance reversers in H69AR cells – cell-based, doxorubicin co-treatment, pilot screen (AID 601;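 active = viability loss from added drug above about 55%, and viability with drug at most 40%, in both replicates, limit read from the data, passing the limit was not always enough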). Conditions: CellTiter-Glo, 72 h, at 10 µM; for differential viability (reversal): stronger effect = higher value.
A short description of test [7]: yeast transport mutant growth inhibition pilot in 384-well plates, post-Golgi transport modulator project (AID 636; in the data active = inhibition above about 31%). Particulars: absorbance 615 nm, about 18 h, stronger effect = higher value.
The nature of test [8]: growth suppression of yeast trafficking mutant, preliminary HTS, modulators of trafficking downstream of Golgi apparatus project, 1536-format plate, OD 615 nm (AID 637; in the data active = inhibition above about 30%). Particulars: yeast transport mutant growth, absorbance 615 nm, 18 h; stronger effect = higher value.
Setting [9] is: H69AR cells + 2 uM doxorubicin, measured here: viability with 2 uM doxorubicin, stronger effect = lower value.
Setting [10] is: H69AR cells, compound alone cytotoxicity.

The source made the active and inactive calls.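 The calls were made as follows, unless noted: active = Her2 level under about 52% in both replicate screens, with viability over 70% of control (limit read from the data); inconclusive = Her2 under the limit in one screen only, or viability under 70%; inactive = Her2 level above the set limit.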

Chain of Receptor tyrosine-protein kinase erbB-2 (Homo sapiens) (P04626 whole entry, looked up): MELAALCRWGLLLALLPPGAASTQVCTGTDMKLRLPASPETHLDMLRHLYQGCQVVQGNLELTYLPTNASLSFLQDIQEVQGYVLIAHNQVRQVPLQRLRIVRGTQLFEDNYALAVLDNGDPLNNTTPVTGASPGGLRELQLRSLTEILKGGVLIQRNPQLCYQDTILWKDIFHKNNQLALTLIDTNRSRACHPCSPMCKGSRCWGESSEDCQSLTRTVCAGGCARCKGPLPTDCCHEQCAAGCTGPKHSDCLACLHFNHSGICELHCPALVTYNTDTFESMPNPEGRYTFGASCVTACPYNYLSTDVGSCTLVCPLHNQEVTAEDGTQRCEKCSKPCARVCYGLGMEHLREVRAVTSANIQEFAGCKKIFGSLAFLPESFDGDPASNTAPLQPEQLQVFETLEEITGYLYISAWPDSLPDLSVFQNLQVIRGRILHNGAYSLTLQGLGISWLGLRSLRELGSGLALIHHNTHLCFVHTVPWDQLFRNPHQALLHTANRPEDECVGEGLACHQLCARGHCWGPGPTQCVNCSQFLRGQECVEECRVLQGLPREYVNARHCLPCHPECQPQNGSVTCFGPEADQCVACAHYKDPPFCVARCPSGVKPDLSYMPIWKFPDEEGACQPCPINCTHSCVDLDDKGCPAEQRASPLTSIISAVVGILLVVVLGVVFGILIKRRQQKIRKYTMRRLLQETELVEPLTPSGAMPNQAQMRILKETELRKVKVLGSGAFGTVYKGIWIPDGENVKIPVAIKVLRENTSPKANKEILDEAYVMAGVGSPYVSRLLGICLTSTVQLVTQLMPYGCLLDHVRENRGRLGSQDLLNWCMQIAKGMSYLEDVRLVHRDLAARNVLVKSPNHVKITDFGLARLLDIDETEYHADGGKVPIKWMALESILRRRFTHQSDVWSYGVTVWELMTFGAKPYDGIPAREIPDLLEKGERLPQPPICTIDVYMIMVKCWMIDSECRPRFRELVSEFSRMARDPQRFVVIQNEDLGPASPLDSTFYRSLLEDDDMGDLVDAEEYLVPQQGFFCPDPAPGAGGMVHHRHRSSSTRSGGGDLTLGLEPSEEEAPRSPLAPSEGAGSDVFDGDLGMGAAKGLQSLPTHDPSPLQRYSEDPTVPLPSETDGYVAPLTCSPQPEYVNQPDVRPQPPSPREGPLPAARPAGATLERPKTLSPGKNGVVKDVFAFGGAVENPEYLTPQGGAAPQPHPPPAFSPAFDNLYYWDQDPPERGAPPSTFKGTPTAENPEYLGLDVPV

The term viability denotes a read-out of living cells in per cent, often relative to untreated cells. Usually inhibition stands for the drop in the measured response relative to a control, in per cent. Consider `COc1ccc(C2C(C(=O)c3sc(C)nc3C)=C(O)C(=O)N2CCN(C)C)cc1OC` (stereo not given), for which the viability in test [1] was 108%; in test [3], 108% (inactive); in test [4], 99.3% (inactive); in test [5], 86.7% (inactive); in test [6] (setting [9]) it was 94.8%; in test [6] (setting [10]), 86.7%. Besides, the Her2 level in test [2] is 111% (inactive). Moreover, the differential viability (reversal) in test [6] (H69AR cells + 2 uM doxorubicin) is -8.1% (inactive). In addition, the inhibition in test [7] is -2.27% (inactive); in test [8], -2.79% (inactive).

As for `O=c1c2cc(N3CCOCC3)ccc2[nH]c(=S)n1CCCN1CCCC1`, the viability is 89% in test [1]; 89% (inactive) in test [3]; 86% (inactive) in test [4]; 100% (inactive) in test [5]; 85.4% in test [6] (setting [9]); 100% in test [6] (setting [10]). Also, the Her2 level in test [2] is 78% (inactive). Further, the differential viability (reversal) in test [6] (H69AR cells + 2 uM doxorubicin) is 14.6% (inactive). Moreover, the inhibition is -5.41% (inactive) in test [7] and 6.89% (inactive) in test [8].

Consider `CCOC(=O)c1sc(=NC(=O)c2ccc(OC)c(OC)c2)n(C)c1C`, for which the viability in test [1] is 121%; in test [3], 121% (inactive); in test [4], 108% (inactive); in test [5], 65% (inactive); in test [6] (setting [9]), 71.7%; in test [6] (setting [10]), 65%. Also, the Her2 level in test [2] is 84% (inactive). For the same compound, in test [6] (H69AR cells + 2 uM doxorubicin), the differential viability (reversal) is -6.65% (inactive). In addition, the inhibition in test [7] is -5.06% (inactive); in test [8] it was -0.16% (inactive).

Consider `O=c1ccc2cc3c([nH]c4ccc(Br)cc43)oc-2c1O`, for which the viability was 146% in test [1]; 146% (inactive) in test [3]; 91.7% (inactive) in test [4]; 78.3% (inactive) in test [5]; 82.1% in test [6] (setting [9]); 78.3% in test [6] (setting [10]). For the same compound, in test [2], the Her2 level is 87% (inactive). Besides, in test [6] (H69AR cells + 2 uM doxorubicin), the differential viability (reversal) was -3.78% (inactive). Besides, the inhibition was -4.16% (inactive) in test [7] and -3.81% (inactive) in test [8].

As for `COc1cc2[nH]c(=O)n(CCC(=O)N3CCc4ccccc4C3)c(=O)c2cc1OC`, the viability was 102% in test [1]; 102% (inactive) in test [3]; 116% (inactive) in test [4]; 92.4% (inactive) in test [5]; 95% in test [6] (setting [9]); 92.4% in test [6] (setting [10]). Further, the Her2 level in test [2] was 106% (inactive). Moreover, the differential viability (reversal) in test [6] (H69AR cells + 2 uM doxorubicin) was -2.6% (inactive). Further, the inhibition in test [7] was -4.73% (inactive); in test [8], -2.33% (inactive).

Turning to `CCOC(=O)c1cnn(-c2cc(C)c3cc(C)cc(C)c3n2)c1N`, the viability in test [1] was 88.5%; in test [3], 88.5% (inactive); in test [4], 95.5% (inactive); in test [5] it was 82.5% (inactive); in test [6] (setting [9]), 84.6%; in test [6] (setting [10]), 82.5%. In addition, the Her2 level in test [2] is 104% (inactive). In test [6] (H69AR cells + 2 uM doxorubicin), the differential viability (reversal) is -2.12% (inactive). Also, the inhibition in test [7] is 1.82% (inactive); in test [8], -8.89% (inactive).

As to `CC(=O)N(C)C1(c2nnnn2CCOC(=O)Nc2cccc3ccccc23)CCCC1`, the viability was 119% in test [1]; 119% (inactive) in test [3]; 83.9% (inactive) in test [4]; 87.3% (inactive) in test [5]; 84.1% in test [6] (setting [9]); 87.3% in test [6] (setting [10]). Moreover, in test [2], the Her2 level is 85.5% (inactive). The differential viability (reversal) in test [6] (H69AR cells + 2 uM doxorubicin) is 3.21% (inactive). In addition, the inhibition in test [7] is -4.13% (inactive); in test [8] it was 5.08% (inactive).

As for `COc1ccccc1N1CCN(C(=O)CCNS(=O)(=O)c2ccc3c(c2)CCC(=O)N3)CC1`, the viability in test [1] was 89%; in test [3], 89% (inactive); in test [4], 106% (inactive); in test [5], 89.8% (inactive); in test [6] (setting [9]), 90.4%; in test [6] (setting [10]), 89.8%. For the same compound, in test [2], the Her2 level was 81.5% (inactive). Also, the differential viability (reversal) in test [6] (H69AR cells + 2 uM doxorubicin) is -0.605% (inactive). In addition, the inhibition in test [7] was -4.53% (inactive); in test [8] it was 2.62% (inactive).

As to `O=C(Nc1ccc2nc(-c3cccs3)[nH]c2c1)c1ccco1`, the viability was 108% in test [1]; 108% (inactive) in test [3]; 94.2% (inactive) in test [4]; 75.2% (inactive) in test [5]; 74% in test [6] (setting [9]); 75.2% in test [6] (setting [10]). Also, in test [2], the Her2 level was 98.5% (inactive). In test [6] (H69AR cells + 2 uM doxorubicin), the differential viability (reversal) was 1.25% (inactive). Moreover, the inhibition was 0.13% (inactive) in test [7] and 2.95% (inactive) in test [8].

As to `Cn1cccc1Cc1nnc(SCC(=O)Nc2ccc(F)cc2)n1-c1ccc(F)cc1`, the viability was 86% in test [1]; 86% (inactive) in test [3]; 71.9% (inactive) in test [4]; 80.2% (inactive) in test [5]; 90.1% in test [6] (setting [9]); 80.2% in test [6] (setting [10]). In addition, the Her2 level in test [2] is 93% (inactive). Also, the differential viability (reversal) in test [6] (H69AR cells + 2 uM doxorubicin) was -9.93% (inactive). In addition, the inhibition was 0% (inactive) in test [7] and -1% (inactive) in test [8].

As for `Cc1cccc(C)c1OCc1nnc2c3cnn(C)c3ncn12`, the viability in test [1] is 100%; in test [3] it was 100% (inactive); in test [4], 105% (inactive); in test [5], 91.9% (inactive); in test [6] (setting [9]), 94%; in test [6] (setting [10]), 91.9%. Further, in test [2], the Her2 level is 138% (inactive). Further, the differential viability (reversal) in test [6] (H69AR cells + 2 uM doxorubicin) was -2.03% (inactive). Also, the inhibition is -2.11% (inactive) in test [7] and -4.59% (inactive) in test [8].

As to `CC1=C(C(=O)Nc2ccccc2)C(c2ccco2)C(C#N)=C(SCC(=O)Nc2cccc(C)c2C)N1` (stereo not given), the viability in test [1] is 104%; in test [3], 104% (inactive); in test [4], 77.1% (inactive); in test [5], 47.5% (active); in test [6] (setting [9]), 57.6%; in test [6] (setting [10]), 47.5%. The Her2 level in test [2] is 85.5% (inactive). In addition, in test [6] (H69AR cells + 2 uM doxorubicin), the differential viability (reversal) was -10.1% (inactive). Moreover, the inhibition in test [7] is -4.93% (inactive); in test [8], -3.97% (inactive).

On to `CCOC(=O)c1[nH]c(C)c(C(=O)N2CCN(c3ccc(F)cc3)CC2)c1C`, for which the viability in test [1] is 107%; in test [3], 107% (inactive); in test [4], 107% (inactive); in test [5] it was 92.3% (inactive); in test [6] (setting [9]) it was 90.2%; in test [6] (setting [10]), 92.3%. For the same compound, in test [2], the Her2 level was 84% (inactive). The differential viability (reversal) in test [6] (H69AR cells + 2 uM doxorubicin) was 2.1% (inactive). Moreover, the inhibition is -2.37% (inactive) in test [7] and -4.44% (inactive) in test [8].

`COc1ccc(OC)c(C(=O)c2nc3c(n2O)CCCCC3)c1`: the viability in test [1] is 78.5%; in test [3], 78.5% (inactive); in test [4] it was 99.9% (inactive); in test [5], 93.2% (inactive); in test [6] (setting [9]), 97.6%; in test [6] (setting [10]) it was 93.2%. The Her2 level in test [2] was 122% (inactive). In addition, in test [6] (H69AR cells + 2 uM doxorubicin), the differential viability (reversal) was -4.37% (inactive). Further, the inhibition in test [7] is -5.13% (inactive); in test [8], 0.98% (inactive).

With `COc1ccccc1N1CCN(C(=O)C(Cc2ccccc2)NC(=O)C2CCCCC2)CC1` (stereo not given), the viability in test [1] is 73.5%; in test [3], 73.5% (inactive); in test [4] it was 74.8% (inactive); in test [5], 90.6% (inactive); in test [6] (setting [9]), 86.7%; in test [6] (setting [10]), 90.6%. In addition, the Her2 level in test [2] was 85.5% (inactive). In test [6] (H69AR cells + 2 uM doxorubicin), the differential viability (reversal) was 3.88% (inactive). Also, the inhibition in test [7] was -5.84% (inactive); in test [8], -2.62% (inactive).

Take `Cc1oc2c(CN3CCOCC3)c(O)ccc2c(=O)c1-c1ccc(Br)cc1`: the viability in test [1] is 85%; in test [3], 85% (inactive); in test [4] it was 91.8% (inactive); in test [5] it was 90.4% (inactive); in test [6] (setting [9]), 86%; in test [6] (setting [10]) it was 90.4%. In addition, the Her2 level in test [2] was 114% (inactive). For the same compound, in test [6] (H69AR cells + 2 uM doxorubicin), the differential viability (reversal) was 4.38% (inactive). Also, the inhibition in test [7] is -0.91% (inactive); in test [8], -2.67% (inactive).
